Results taken from ChEMBL document CHEMBL3108738, “The chemical and biological potential of C ring modified triterpenoids” (Eur J Med Chem, 2014).
Active and inactive are the calls of the source. The calls are words filed in the database; no cut-off is given here.

Legend:
[1] = Cytotoxicity against human 518A2 cells after 96 hrs by SRB assay; format: functional, cell-based; details: 518A2, 96 h
A2780 [2] = test: Cell cycle arrest in human A2780 cells assessed as accumulation at S phase at 30 uM by propidium iodide staining-based FACS analysis (reference value: 32.439 %); format: functional
A2780 [3] = test: Cell cycle arrest in human A2780 cells assessed as accumulation at G2 phase at 30 uM by propidium iodide staining-based FACS analysis (reference value: 15.721 %); format: functional
MCF7 = test: Cytotoxicity against human MCF7 cells after 96 hrs by SRB assay; format: functional, cell-based; details: MCF7, 96 h
HT-29 = test: Cytotoxicity against human HT-29 cells after 96 hrs by SRB assay; format: functional, cell-based; details: HT-29, 96 h
A2780 [4] = test: Cell cycle arrest in human A2780 cells assessed as reduction of G2/M phase at 30 uM by propidium iodide staining-based FACS analysis; format: functional
NIH3T3 = test: Cytotoxicity against mouse NIH/3T3 cells after 96 hrs by SRB assay; format: ADME, cell-based; details: NIH3T3, 96 h
A549 = test: Cytotoxicity against human A549 cells after 96 hrs by SRB assay; format: functional, cell-based; details: A549, 96 h
A2780 [5] = test: Cytotoxicity against human A2780 cells after 96 hrs by SRB assay; format: functional, cell-based; details: A2780, 96 h
8505C = test: cells; format: functional, cell-based; details: Homo sapiens, 96 h
A2780 [6] = test: Cell cycle arrest in human A2780 cells assessed as accumulation at G1 phase at 30 uM by propidium iodide staining-based FACS analysis (reference value: 51.839 %); format: functional
A2780 [7] = test: Induction of apoptosis in human A2780 cells assessed as vital cells at 30 uM after 24 hrs by annexin V/propidium iodide staining-based FACS analysis (reference value: 82.15%); format: functional
A2780 [8] = test: Induction of apoptosis in human A2780 cells assessed as necrotic cells at 30 uM after 24 hrs by annexin V/propidium iodide staining-based FACS analysis (reference value: 1.78%); format: functional
A2780 [9] = test: Cell cycle arrest in human A2780 cells assessed as accumulation at G0/G1 phase at 30 uM by propidium iodide staining-based FACS analysis; format: functional
A2780 [10] = test: Induction of apoptosis in human A2780 cells assessed as necrotic cells at 30 uM after 24 hrs by annexin V/propidium iodide staining-based FACS analysis (reference value: 6.37%); format: functional
A2780 [11] = test: Induction of apoptosis in human A2780 cells assessed as secondary necrotic cells at 30 uM after 24 hrs by annexin V/propidium iodide staining-based FACS analysis (reference value: 9.71%); format: functional
A2780 [12] = test: Induction of apoptosis in human A2780 cells at 30 uM after 24 hrs by annexin V/propidium iodide staining-based FACS analysis; format: functional
A2780 [13] = test: Induction of apoptosis in human A2780 cells assessed as DNA ladder formation at 30 uM after 24 hrs by electrophoresis; format: functional, cell-based
Procedure, shortened: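 A2780 cells were exposed to 30 µM compound for 24 h. Floating (dead) cells were collected and washed with PBS, and DNA fragmentation was examined by gel laddering alongside an untreated control.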

A2780 [14] = test: Cell cycle arrest in human A2780 cells at 30 uM by propidium iodide staining-based FACS analysis; format: functional

Row | IC50 (8505C) [µM] | Compound | IC50 [1] [µM] | Activity (A2780 [2]) [%] | Activity (A2780 [3]) [%] | IC50 (MCF7) [µM] | IC50 (HT-29) [µM] | Activity (A2780 [4]) | IC50 (NIH3T3) [µM] | IC50 (A549) [µM] | IC50 (A2780 [5]) [µM] | Activity (A2780 [6]) [%] | Activity (A2780 [7]) [%] | Activity (A2780 [8]) [%] | Activity (A2780 [9]) [%] | Activity (A2780 [10]) [%] | Activity (A2780 [11]) [%] | Activity (A2780 [12]) | Activity (A2780 [13]) | Activity (A2780 [14])
1 | 41.9 | CC(=O)O[C@H]1CC[C@]2(C)[C@H]3CC(=O)[C@@H]4[C@@H]5CC(C)(C)CC[C@]5(C(=O)OCc5ccccc5)CC[C@@]4(C)[C@]3(C)CC[C@H]2C1(C)C | 73.2 | 40.927 | 1.057 | > 90 | > 90 | Active | > 90 | 69.1 | 19.8 | 58.015 |  |  |  |  |  |  |  | 
2 | 31.1 | COC(=O)[C@]12CCC(C)(C)C[C@H]1[C@H]1C(=O)C[C@@H]3[C@@]4(C)CC[C@H](OC(C)=O)C(C)(C)[C@@H]4CC[C@@]3(C)[C@]1(C)CC2 | 40.8 | 24.431 | 14.004 | > 30 | 46.8 |  | 28.2 | > 30 | > 30 | 61.565 | 75.08 | 0.96 | <20 | 11 | 12.96 |  |  | 
3 | 16.4 | CC(=O)O[C@H]1CC[C@]2(C)[C@H]3C(=O)C(O)=C4[C@@H]5CC(C)(C)CC[C@]5(C(=O)OCc5ccccc5)CC[C@@]4(C)[C@]3(C)CC[C@H]2C1(C)C | > 60 | 22.262 | 15.469 | > 60 | > 60 |  | > 60 | > 60 | 8.2 | 62.269 | 72.96 | 1.55 | <20 | 12.83 | 12.64 |  |  | 
4 | 8.4 | COC(=O)[C@]12CCC(C)(C)C[C@H]1C1=C(O)C(=O)[C@@H]3[C@@]4(C)CC[C@H](OC(C)=O)C(C)(C)[C@@H]4CC[C@@]3(C)[C@]1(C)CC2 | 7.7 | 42.682 | 7.345 | 9.4 | 13.5 | Active | 12.5 | 8.2 | 4 | 49.973 | 57.12 | 2 |  | 24.67 | 16.21 | Active | Active | 
5 | 7 | CC(=O)O[C@H]1CC[C@]2(C)[C@H]3C[C@H](OC(C)=O)[C@]45OC(=O)[C@@]6(CCC(C)(C)C[C@H]64)CC[C@@]5(C)[C@]3(C)CC[C@H]2C1(C)C | 6.8 | 27.288 | 16.597 | 18.5 | 14.1 |  | 7.2 | 6.6 | 5.6 | 56.115 | 44.89 | 3.78 |  | 32.66 | 18.67 | Active | Active | inactive
